This is a sample that favours compounds with a hit; in the whole collection about 2.7% have one here.
E-selectin induc: E-selectin induction in HUVECs, primary screen, imaging, HUVEC, immunofluorescence imaging, single point. P16581. normalized: neutral wells 0, TNF-alpha wells 100. activation, % at 7.58 µM. 0.37% of 260,000 active. AID 686992, 2013;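 active = mean E-selectin-positive cell signal at least 10% of the positive control, reached in at least 60% of replicates, without over 20% cell loss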
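Test system: HUVEC; input: 3,000 HUVEC/well; measured by: immunofluorescence imaging; read-out: % PE-positive cells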
CFTR F508del cor: F508del CFTR correction, initial screen, CFBE line, single point; CFBE cells, YFP halide quenching; stimulated with forskolin plus potentiator P3; % fluorescence drop versus neutral controls; activity (quench increase), % at 7.58 µM; 0.36% of 350,000 active; AID 720511, 2013;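 active = mean added fluorescence quench of at least 8% versus neutral control, with both replicates also reaching 8%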;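 note: cells transiently co-express mutant CFTR-F508del with the halide-sensitive YFP; corrector assay measuring rescue of mutant channel to the surface after 24 h compound exposure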
FGF22 binding: binders of human FGF22 protein, primary screen, FGF22 synaptogenesis inhibitor project, biophysical, thermal shift, single point; 1.5% of 340,000 active; Fibroblast growth factor 22 (Homo sapiens), Q9HCT0; AID 651658, 2012; activity (Tm shift, normalised), % at 9.99 µM; recombinant FGF22 thermal shift, SYPRO orange fluorescence; percent of sucrose octasulfate shift, DMSO zero;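 active = mean Tm shift, scaled 0 neutral to 100 positive control, at about 1.3% or above, every replicate too, limit read from the data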
Target sequence (Q9HCT0 whole entry, looked up): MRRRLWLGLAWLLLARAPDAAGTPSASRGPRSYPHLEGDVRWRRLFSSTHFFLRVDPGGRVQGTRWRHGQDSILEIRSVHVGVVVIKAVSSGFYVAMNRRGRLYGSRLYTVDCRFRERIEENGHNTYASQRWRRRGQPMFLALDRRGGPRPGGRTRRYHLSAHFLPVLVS
S100A4 MyoIIA: inhibitors of S100A4-myosin IIA peptide binding, primary screen, biochemical, fluorescence polarization, TAMRA-MyoIIA peptide | inhibition, % at 10.7 µM | 0.14% of 360,000 active;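 active = mean inhibition of at least 70% across replicates, with every replicate also reaching that level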
Target sequence (P26447 whole entry, looked up): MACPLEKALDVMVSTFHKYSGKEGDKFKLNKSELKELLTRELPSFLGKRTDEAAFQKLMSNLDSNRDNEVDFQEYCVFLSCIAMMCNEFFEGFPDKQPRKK
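Test system: S100A4 monomer protein. Medium: HEPES buffer with Ca2+, pH 7.2. Reagent: fluorescent myosin IIA peptide, 5 nM. Compound dosing: single-point compound testing. Timing: 5 min between mix addition and reading. Benchmarks: DMSO neutral and TFP positive wells.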
Env fusion inh: inhibitors of HIV-1 Env-driven cell-cell fusion, primary screen, HeLa-JRFL effector, CEM21 target cells, luciferase; inhibition, % at 12.3 µM; 1.1% of 360,000 active; AID 651610, 2012;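 active = mean replicate inhibition score of at least 50 and every replicate individually at or above 50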;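 note: 0% = plate neutral controls and 100% = maraviroc near 300 nM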
The depositor's hits bear a star; / = no result given; [ ] = remark or other dose.

SMILES	E-selectin induc	CFTR F508del cor	FGF22 binding	S100A4 MyoIIA	Env fusion inh
C[C@@H]1CN([C@@H](C)CO)C(=O)c2cc(C#CCN(C)C)cnc2O[C@@H]1CN(C)S(C)(=O)=O	0	0	0	9	-12[16.7 µM]
CC(=O)N1CCN(c2ccc(NC(=O)COc3ccc(Cl)cc3Cl)cc2)CC1	/	/	/	/	53*
C[C@H](CO)N1C[C@H](C)[C@H](CN(C)S(=O)(=O)c2ccc3c(c2)OCCCO3)OCc2cnnn2CCCC1=O	0	-2	0	-3	-1
C[C@@H]1CN([C@H](C)CO)C(=O)Cc2cc(NC(=O)Nc3ccccc3)ccc2O[C@H]1CN(C)S(=O)(=O)c1cccs1	0	-4	0	-13	21[16.7 µM]
Cc1cc(C)cc(C(=O)N[C@@H](C)C(=O)N2CCC3(CC2)NCCc2[nH]cnc23)c1	/	1	43*	5	-2
Cc1ccc(S(=O)(=O)N(C)C[C@H]2Oc3ccc(N(C)C)cc3C(=O)N([C@@H](C)CO)C[C@@H]2C)cc1	47*	-3	0	5	/
CC(=O)Oc1ccc(N2C(=O)c3cccc4c([N+](=O)[O-])ccc(c34)C2=O)cc1	/	32*	-1	0	-77
Cc1ccc(COc2cccc3c2CCN(Cc2ccc(F)cc2)C3=O)cc1	/	/	/	/	25
C[C@@H]1CN([C@@H](C)CO)C(=O)c2cccc(NC(=O)CCCCCC(=O)Nc3ccccc3N)c2O[C@H]1CN(C)S(=O)(=O)c1cn(C)cn1	105*	1	0	-5	/
C[C@H](CO)N1C[C@H](C)[C@H](CN(C)CC2CC2)Oc2ccc(NC(=O)Cn3cnnn3)cc2CC1=O	0	-2	0	-4	-12[16.7 µM]
O=C(C[C@@H]1CC[C@H](NC(=O)Nc2ccc3c(c2)OCO3)[C@@H](CO)O1)NCc1ccccc1	-2	2	0	-16	-3[16.7 µM]
O=C(Nc1ccc(F)cc1)Nc1ccc2c(c1)[C@@H]1C[C@@H](CC(=O)N3CCCCC3)O[C@@H](CO)[C@@H]1O2	0	0	0	/	-9[16.7 µM]
O=C(CSc1ncn[nH]1)NCCc1ccccc1	/	/	/	/	-3
CN(C)CC(=O)Nc1ccc(S(N)(=O)=O)cc1	/	/	/	/	-74
CO[C@H](CN(C)S(=O)(=O)c1ccc(C)cc1)[C@@H](C)CN([C@H](C)CO)S(=O)(=O)c1cccc(Cl)c1	0	3	0	1	/
Cc1c(CNCCc2ccccc2Cl)c(C(=O)O)c(C)n1-c1ccccc1	/	4	0	-6	57*
CCOc1ncccc1C(=O)OC(C)C(=O)NC(=O)NC1CCCCC1 (configuration not stated)	3	2	43*	3	12
COc1ccccc1CNc1nc(S(=O)(=O)c2ccccc2)c(Cl)s1	0	/	/	/	7
CC(Oc1ccc2ccc(=O)oc2c1)C(=O)NCCN1CCOCC1 (configuration not stated)	/	0	0	2	65*
O=C(CN1C(=O)NC2(CCCC2)C1=O)N1CCc2ccccc2C1	1	2	43*	2	-9
C=C1SC(Nc2c(C)cccc2C)=NC12CCCCC2	/	3	0	-21	11
COc1ccc2c3c([nH]c2c1)[C@H](CO)N(S(C)(=O)=O)CC31CN(CC2CCOCC2)C1	0	-1	/	102*	/
C[C@@H]1CN([C@H](C)CO)C(=O)Cc2cc(NC(=O)Nc3ccc(C(F)(F)F)cc3)ccc2O[C@H]1CN(C)S(=O)(=O)c1cccs1	1	0	0	-7	14[16.7 µM]
O=C(COC(=O)c1cccs1)NCc1ccccc1	/	/	/	-3	/
CO[C@H]1CN(C)C(=O)c2ccc(NC(=O)C3CCOCC3)cc2OC[C@H](C)N(C(C)=O)C[C@@H]1C	0	-2	0	-24	/
SMILES	E-selectin induc	CFTR F508del cor	FGF22 binding	S100A4 MyoIIA	Env fusion inh
CCCNC(=O)C[C@@H]1C[C@H]2c3cc(NC(=O)Nc4ccccc4)ccc3O[C@H]2[C@H](CO)O1	0	-2	0	/	-9[16.7 µM]
Cc1cc(C(=O)CSc2ncnc3ccccc23)c(C)n1C1CC1	/	2	0	3	-7
CC(=O)N(CCCCl)C(C#N)c1ccccc1 (configuration not stated)	/	2	44*	-5	-38
O=C(Nc1ccc(S(=O)(=O)NCc2cccnc2)cc1)c1ccco1	/	/	/	/	65*
COc1ccc(NC(=O)N(C)C[C@@H]2Oc3ncc(-c4cccnc4)cc3C(=O)N([C@@H](C)CO)C[C@@H]2C)cc1	/	1	0	1	13[16.7 µM]
CCOC(=O)c1sc2ncc([N+](=O)[O-])cc2c1N	/	0	0	-8	13
C[C@@H]1CN([C@@H](C)CO)C(=O)c2c(c3ccccc3n2C)-c2ccccc2CO[C@@H]1CN(C)C(=O)[C@@H](Cc1ccccc1)N(C)C	1	3	-1	38	-110[16.7 µM]
COc1ccc(NC(=O)C2Cc3cccc(OC)c3O/C2=N\O)cc1 (configuration not stated)	/	-1	0	-3	-2
CC=Cc1ccc2n(c1=O)C[C@H]1[C@H](CO)[C@@H](C(=O)NCC)N(CC3CCOCC3)[C@@H]21 (mixture of isomers)	-1	/	0	-4	/
Cc1cc(C)cc(NC(=O)Cc2ccc(NC3=NC4CS(=O)(=O)CC4S3)cc2)c1 (configuration not stated)	51*	2	0	-7	-5
C/C(=N/NS(=O)(=O)c1cccc([N+](=O)[O-])c1)c1ccncc1	28*	0	0	0	/
C[C@@H]1CN([C@@H](C)CO)C(=O)Cc2cc(NC(=O)Cc3ccccc3)ccc2O[C@H]1CN(C)S(=O)(=O)c1ccc(Cl)cc1	14	0	0	-1	/
CN(CCOc1ccc(-c2ccn(S(=O)(=O)c3ccc(Cl)cc3)n2)cc1)c1ccccn1	/	/	/	/	60*
O=C(O)c1ccc(S(=O)(=O)N(CCc2ccccc2)Cc2ccc(Cl)cc2)cc1	0	-2	0	3	13
